Reference: ChEMBL document CHEMBL2146427, “Protective effects of hyperoside against carbon tetrachloride-induced liver damage in mice” (2011)
The source made the active and inactive calls. The calls are words filed in the database; no cut-off is given here.

Experiments:
[1] = tested on: Mus musculus; test: Hepatoprotective activity against CCL4-induced liver damage in ICR mouse assessed as liver MDA level per mg protein at 50 mg/kg, ip dosed 30 mins before and 2 hrs post CCL4 challenge and measured 24 hrs post CCL4 challenge by TBARS detection based spectrophotometry (reference value: 3.2 +/- 0.5 nmol/mg protein); details: route intraperitoneal
[2] = tested on: Mus musculus; test: Hepatoprotective activity against CCL4-induced liver damage in ICR mouse assessed as serum AST level at 50 mg/kg, ip dosed 30 mins before and 2 hrs post CCL4 challenge and measured 24 hrs post CCL4 challenge (reference value: 7518 +/- 426 U/L); format: functional; details: route intraperitoneal
[3] = tested on: Mus musculus; test: Hepatoprotective activity against CCL4-induced liver damage in ICR mouse assessed as reduction in CCL-induced COX2 mRNA expression at 100 mg/kg, ip dosed 30 mins before and 2 hrs post CCL4 challenge and measured 24 hrs post CCL4 challenge by RT-PCR; format: functional, organism-based; parameters: dose 100 mg/kg
How it was run: (§1)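 Liver total RNA (Chomczynski–Sacchi), oligo(dT) primed reverse transcription, then PCR with 10 μM primers. Cycling was 94/56/72 °C, 30 s each, for 35 cycles (COX-2) or 30 cycles (HO-1), and 94/60/72 °C for 35 cycles (iNOS), with β-actin at 25 cycles. Products were run on 1.5% agarose and stained with ethidium bromide. Male ICR mice, 10 per group, fasted 16 h.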

[4] = tested on: Mus musculus; test: Hepatoprotective activity against CCL4-induced liver damage in ICR mouse assessed as […] level per gram of liver at 200 mg/kg, ip dosed 30 mins before and 2 hrs post CCL4 challenge and measured 24 hrs post CCL4 challenge (reference value: 4.8 +/- 0.3 umol/g liver); format: functional; details: route intraperitoneal
[5] = tested on: Mus musculus; test: Hepatoprotective activity against CCL4-induced liver damage in ICR mouse assessed as augmentation of CCL-induced HO-1 protein expression at 100 mg/kg, ip dosed 30 mins before and 2 hrs post CCL4 challenge and measured 24 hrs post CCL4 challenge by Western blot; format: functional, organism-based; parameters: dose 100 mg/kg
[6] = tested on: Mus musculus; test: Hepatoprotective activity against CCL4-induced liver damage in ICR mouse assessed as reduction in CCL-induced iNOS protein expression at 100 mg/kg, ip dosed 30 mins before and 2 hrs post CCL4 challenge and measured 24 hrs post CCL4 challenge by Western blot; format: functional, organism-based; parameters: dose 100 mg/kg
[7] = tested on: Mus musculus; test: Hepatoprotective activity against CCL4-induced liver damage in ICR mouse assessed as […] level per gram of liver at 100 mg/kg, ip dosed 30 mins before and 2 hrs post CCL4 challenge and measured 24 hrs post CCL4 challenge (reference value: 4.8 +/- 0.3 umol/g liver); format: functional; details: route intraperitoneal
[8] = tested on: Mus musculus; test: Hepatoprotective activity against CCL4-induced liver damage in ICR mouse assessed as reduction in CCL-induced TNFalpha production at 100 mg/kg, ip dosed 30 mins before and 2 hrs post CCL4 challenge and measured 24 hrs post CCL4 challenge by ELISA; format: functional, organism-based; parameters: dose 100 mg/kg
How it was run: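 Serum TNF-α measured by commercial ELISA on abdominal aortic blood drawn 24 h after ip CCl4 (20 μL/kg in olive oil). Male ICR mice, 10 per group, fasted 16 h; saline vehicle ip; mean ± SEM.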

[9] = tested on: Mus musculus; test: Hepatoprotective activity against CCL4-induced liver damage in ICR mouse assessed as serum ALT level at 50 mg/kg, ip dosed 30 mins before and 2 hrs post CCL4 challenge and measured 24 hrs post CCL4 challenge (reference value: 10229 +/- 918 U/L); format: functional; details: route intraperitoneal
[10] = tested on: Mus musculus; test: (§2) Hepatoprotective activity against CCL4-induced liver damage in ICR mouse assessed as […] level per mg protein at 100 mg/kg, ip dosed 30 mins before and 2 hrs post CCL4 challenge and measured 24 hrs post CCL4 challenge by TBARS detection based spectrophotometry (reference value: 3.2 +/- 0.5 nmol/mg protein); format: functional; details: route intraperitoneal
[11] = tested on: Mus musculus; test: as §2, with “200” for “100”; format: functional; details: route intraperitoneal
[12] = tested on: Mus musculus; test: Hepatoprotective activity against CCL4-induced liver damage in ICR mouse assessed as serum AST level at 100 mg/kg, ip dosed 30 mins before and 2 hrs post CCL4 challenge and measured 24 hrs post CCL4 challenge (reference value: 7518 +/- 426 U/L); format: functional; details: route intraperitoneal
[13] = tested on: Mus musculus; test: Hepatoprotective activity against CCL4-induced liver damage in ICR mouse assessed as reduction in CCL-induced iNOS mRNA expression at 100 mg/kg, ip dosed 30 mins before and 2 hrs post CCL4 challenge and measured 24 hrs post CCL4 challenge by RT-PCR; format: functional, organism-based; parameters: dose 100 mg/kg
How it was run: as §1

[14] = tested on: Mus musculus; test: Hepatoprotective activity against CCL4-induced liver damage in ICR mouse assessed as serum ALT level at 200 mg/kg, ip dosed 30 mins before and 2 hrs post CCL4 challenge and measured 24 hrs post CCL4 challenge (reference value: 10229 +/- 918 U/L); format: functional; details: route intraperitoneal
[15] = tested on: Mus musculus; test: Hepatoprotective activity against CCL4-induced liver damage in ICR mouse assessed as increase in CCL-induced nuclear Nrf2 protein level at 100 mg/kg, ip dosed 30 mins before and 2 hrs post CCL4 challenge and measured 24 hrs post CCL4 challenge by Western blot; format: functional, organism-based; parameters: dose 100 mg/kg
How it was run: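 Nuclear proteins were extracted from fresh liver with NE-PER, and 15 μg per lane was immunoblotted: nitrocellulose, 1 h milk block, primary antibody overnight at 4 °C, ECL, densitometry. Male ICR mice (25–30 g), 10 per group, fasted 16 h; CCl4 20 μL/kg ip in olive oil; sampled 24 h later.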

[16] = tested on: Mus musculus; test: Hepatoprotective activity against CCL4-induced liver damage in ICR mouse assessed as serum AST level at 200 mg/kg, ip dosed 30 mins before and 2 hrs post CCL4 challenge and measured 24 hrs post CCL4 challenge (reference value: 7518 +/- 426 U/L); format: functional; details: route intraperitoneal
[17] = tested on: Mus musculus; test: Hepatoprotective activity against CCL4-induced liver damage in ICR mouse assessed as augmentation of CCL-induced HO-1 mRNA expression at 100 mg/kg, ip dosed 30 mins before and 2 hrs post CCL4 challenge and measured 24 hrs post CCL4 challenge by RT-PCR; format: functional, organism-based; parameters: dose 100 mg/kg
How it was run: as §1

[18] = tested on: Mus musculus; test: Hepatoprotective activity against CCL4-induced liver damage in ICR mouse assessed as reduction in Kupffer cell hyperplasia at 100 mg/kg, ip dosed 30 mins before and 2 hrs post CCL4 challenge and measured 24 hrs post CCL4 challenge by hematoxylin-eosin staining based method; format: functional, organism-based; parameters: dose 100 mg/kg
How it was run: (§3)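 Left liver lobe fixed in 10% neutral-buffered formalin, paraffin-embedded, cut at 5 μm and stained with H&E. Scored blind for portal inflammation, hepatocellular necrosis and inflammatory infiltration across 100 random nonconsecutive fields. Male ICR mice; CCl4 20 μL/kg ip in olive oil; tissue taken at 24 h.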

[19] = tested on: Mus musculus; test: Hepatoprotective activity against CCL4-induced liver damage in ICR mouse assessed as […] level per gram of liver at 50 mg/kg, ip dosed 30 mins before and 2 hrs post CCL4 challenge and measured 24 hrs post CCL4 challenge (reference value: 4.8 +/- 0.3 umol/g liver); format: functional; details: route intraperitoneal
[20] = tested on: Mus musculus; test: Hepatoprotective activity against CCL4-induced liver damage in ICR mouse assessed as serum ALT level at 100 mg/kg, ip dosed 30 mins before and 2 hrs post CCL4 challenge and measured 24 hrs post CCL4 challenge (reference value: 10229 +/- 918 U/L); format: functional; details: route intraperitoneal
[21] = tested on: Mus musculus; test: Hepatoprotective activity against CCL4-induced liver damage in ICR mouse assessed as reduction in CCL-induced COX2 protein expression at 100 mg/kg, ip dosed 30 mins before and 2 hrs post CCL4 challenge and measured 24 hrs post CCL4 challenge by Western blot; format: functional, organism-based; parameters: dose 100 mg/kg
[22] = tested on: Mus musculus; test: Hepatoprotective activity against CCL4-induced liver damage in ICR mouse assessed as reduction in centrizonal necrosis at 100 mg/kg, ip dosed 30 mins before and 2 hrs post CCL4 challenge and measured 24 hrs post CCL4 challenge by hematoxylin-eosin staining based method; format: functional, organism-based; parameters: dose 100 mg/kg
How it was run: as §3

[23] = tested on: Mus musculus; test: Hepatoprotective activity against CCL4-induced liver damage in ICR mouse assessed as reduction in portal inflammation at 100 mg/kg, ip dosed 30 mins before and 2 hrs post CCL4 challenge and measured 24 hrs post CCL4 challenge by hematoxylin-eosin staining based method; format: functional, organism-based; parameters: dose 100 mg/kg
How it was run: as §3

In the case of `O=c1c(O[C@@H]2O[C@H](CO)[C@H](O)[C@H](O)[C@H]2O)c(-c2ccc(O)c(O)c2)oc2cc(O)cc(O)c12` [HYPEROSIDE], the Activity [1] is reported as 2.4 nmol, the Activity [2] is reported as 6820 U/L and the Activity [3] is reported as “Active”. For the same compound, the Activity [4] was 6 µmol, the Activity [5] was “Active” and the Activity [6] was “Active”. The Activity [7] was 5.2 µmol, the Activity [8] was “Active” and the Activity [9] was 10740 U/L. For the same compound, the Activity [10] was 1.5 nmol, the Activity [11] was 1.4 nmol and the Activity [12] was 5488 U/L. The Activity [13] was “Active”, the Activity [14] was 7055 U/L and the Activity [15] was “Active”. The Activity [16] was 5382 U/L, the Activity [17] was “Active” and the Activity [18] was “Active”. The Activity [19] was 6.1 µmol, the Activity [20] was 7134 U/L and the Activity [21] was “Active”. For the same compound, the Activity [22] was “Active” and the Activity [23] was “Active”.
